Assay results taken from ChEMBL document CHEMBL3045605, “Synthesis and anticancer evaluation of novel 3,5-diaryl-thiazolo[4,5-d]pyrimidin-2-one derivatives” (2013).

Columns and labels:
Type in all cases: functional
[1] = Anticancer activity against Homo sapiens (human) NCI-322M cells by SRB assay
How it was run: (§1)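 Five-dose NCI 60-cell-line panel testing at tenfold dilutions from 10−4 to 10−8 M, with growth read by sulforhodamine B protein staining. For each cell line: GI50 is the molar concentration giving half growth inhibition; TGI is total growth inhibition (cytostatic); LC50 is the molar concentration killing 50% of the initial cells (cytotoxic).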

U-251 = test: Anticancer activity against Homo sapiens (human) U251 cells assessed as cell growth at 10 uM by SRB assay; conditions: read-out: Activity
How it was run: (§2)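 NCI 60-cell human tumour panel (leukemia, melanoma, lung, colon, CNS, breast, ovarian, prostate, renal lines) given a single 10−5 M dose. Growth is expressed as percent growth of treated cells relative to untreated controls, with cell growth/viability estimated by sulforhodamine B protein staining.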

SF-295 [2] = test: Anticancer activity against Homo sapiens (human) SF295 cells by SRB assay; how it was run: as §1
Hs-578T = test: Anticancer activity against Homo sapiens (human) Hs 578T cells assessed as cell growth at 10 uM by SRB assay; conditions: read-out: Activity
How it was run: (§3)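 NCI 60-cell human tumour panel (nine cancer types) screened at one concentration, 10−5 M. Cell growth estimated by sulforhodamine B protein staining and reported as percent growth of treated cells relative to untreated controls.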

KM12 = test: Anticancer activity against Homo sapiens (human) KM12 cells assessed as cell growth at 10 uM by SRB assay; conditions: read-out: Activity; how it was run: as §3
OVCAR-4 = test: Anticancer activity against Homo sapiens (human) OVCAR4 cells assessed as cell growth at 10 uM by SRB assay; conditions: read-out: Activity
How it was run: (§4)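 Single-dose screen in the NCI 60-human-tumour-cell-line panel (nine cancer types) at 10−5 M. Cell growth was estimated by sulforhodamine B protein staining and reported as percent growth of treated cells relative to untreated controls.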

HT-29 = test: Anticancer activity against Homo sapiens (human) HT-29 cells assessed as cell growth at 10 uM by SRB assay; conditions: read-out: Activity; how it was run: as §3
SN12C [3] = test: Anticancer activity against Homo sapiens (human) SN12C cells by SRB assay; how it was run: as §1
CCRF-CEM [4] = test: Anticancer activity against Homo sapiens (human) CCRF-CEM cells by SRB assay
How it was run: (§5)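 NCI 60-line panel, five tenfold dilutions from 10−4 to 10−8 M, growth read by sulforhodamine B staining against untreated controls. From the dose–response per line: GI50 (molar concentration giving half growth inhibition), TGI (molar concentration giving total growth inhibition, cytostatic) and LC50 (molar concentration killing 50% of initial cells, cytotoxic).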

HOP-62 = test: Anticancer activity against Homo sapiens (human) HOP62 cells by SRB assay; how it was run: as §5
SN12C [5] = test: Anticancer activity against Homo sapiens (human) SN12C cells assessed as cell growth at 10 uM by SRB assay; conditions: read-out: Activity; how it was run: as §4
786-0 [6] = test: Anticancer activity against Homo sapiens (human) 786-0 cells assessed as cell growth at 10 uM by SRB assay; conditions: read-out: Activity; how it was run: as §3
TK-10 [7] = test: Anticancer activity against Homo sapiens (human) TK10 cells by SRB assay
How it was run: (§6)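 NCI five-dose follow-up on the 60-line human tumour panel at tenfold dilutions from 10−4 to 10−8 M, with growth read by sulforhodamine B protein assay against untreated controls. For each cell line, GI50 (half growth inhibition), TGI (total growth inhibition) and LC50 (50% death of initial cells) are calculated as molar concentrations.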

SK-MEL-5 = test: Anticancer activity against Homo sapiens (human) SK-MEL-5 cells by SRB assay; how it was run: as §1
HL-60(TB) = test: Anticancer activity against Homo sapiens (human) HL-60(TB) cells by SRB assay
How it was run: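 NCI panel of about 60 human tumour cell lines, tested at five tenfold dilutions from 10−4 to 10−8 M, with sulforhodamine B read-out. GI50 (molar concentration giving half growth inhibition), TGI (total growth inhibition) and LC50 (50% death of initial cells) were calculated for each cell line.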

SR = test: Anticancer activity against Homo sapiens (human) SR cells by SRB assay; how it was run: as §6
NCI-H522 = test: Anticancer activity against Homo sapiens (human) NCI-H522 cells assessed as cell growth at 10 uM by SRB assay; conditions: read-out: Activity; how it was run: as §4
RXF 393 = test: Anticancer activity against Homo sapiens (human) RXF393 cells by SRB assay; how it was run: as §1
SW-620 = test: Anticancer activity against Homo sapiens (human) SW620 cells assessed as cell growth at 10 uM by SRB assay; conditions: read-out: Activity; how it was run: as §2
CAKI-1 [8] = test: Anticancer activity against Homo sapiens (human) CAKI-1 cells assessed as cell growth at 10 uM by SRB assay; conditions: read-out: Activity; how it was run: as §3
SNB-75 = test: Anticancer activity against Homo sapiens (human) SNB75 cells assessed as cell growth at 10 uM by SRB assay; conditions: read-out: Activity; how it was run: as §4
LOX IMVI = test: Anticancer activity against Homo sapiens (human) LOXIMVI cells assessed as cell growth at 10 uM by SRB assay; conditions: read-out: Activity; how it was run: as §3
NCI-H23 = test: Anticancer activity against Homo sapiens (human) NCI-H23 cells assessed as cell growth at 10 uM by SRB assay; conditions: read-out: Activity; how it was run: as §4
CCRF-CEM [9] = test: Anticancer activity against Homo sapiens (human) CCRF-CEM cells assessed as cell growth at 10 uM by SRB assay; conditions: read-out: Activity; how it was run: as §3
SF-268 = test: Anticancer activity against Homo sapiens (human) SF268 cells by SRB assay; how it was run: as §1
MCF7 [10] = test: Anticancer activity against Homo sapiens (human) MCF7 cells assessed as cell growth at 10 uM by SRB assay; conditions: read-out: Activity; how it was run: as §3
[11] = Anticancer activity against Homo sapiens (human) RPMI8266 cells assessed as cell growth at 10 uM by SRB assay; conditions: read-out: Activity; how it was run: as §4
MCF7 [12] = test: Anticancer activity against Homo sapiens (human) MCF7 cells by SRB assay; how it was run: as §5
[13] = Anticancer activity against Homo sapiens (human) NCI-322M cells assessed as cell growth at 10 uM by SRB assay; conditions: read-out: Activity; how it was run: as §4
COLO 205 = test: Anticancer activity against Homo sapiens (human) COLO205 cells assessed as cell growth at 10 uM by SRB assay; conditions: read-out: Activity; how it was run: as §3
SK-OV-3 = test: Anticancer activity against Homo sapiens (human) SKOV3 cells assessed as cell growth at 10 uM by SRB assay; conditions: read-out: Activity; how it was run: as §4
CAKI-1 [14] = test: Anticancer activity against Homo sapiens (human) CAKI-1 cells by SRB assay; how it was run: as §5
SF-295 [15] = test: Anticancer activity against Homo sapiens (human) SF295 cells assessed as cell growth at 10 uM by SRB assay; conditions: read-out: Activity; how it was run: as §4
786-0 [16] = test: Anticancer activity against Homo sapiens (human) 786-0 cells by SRB assay; how it was run: as §5
TK-10 [17] = test: Anticancer activity against Homo sapiens (human) TK10 cells assessed as cell growth at 10 uM by SRB assay; conditions: read-out: Activity; how it was run: as §2
UO-31 = test: Anticancer activity against Homo sapiens (human) UO31 cells assessed as cell growth at 10 uM by SRB assay; conditions: read-out: Activity; how it was run: as §2

Work on O=c1sc2c(Cl)nc(-c3ccccc3)nc2n1-c1ccccc1 yielded a GI50 [1] of 14.1 µM, a TGI ([1]; read-out: pTGI (converted)) of 58.9 µM and a growth at 10 µM (U-251) of 20%. For the same molecule, the GI50 (SF-295 [2]) was 57.5 µM, the growth at 10 µM (Hs-578T) was 12% and the growth at 10 µM (KM12) was 81%. For the same molecule, the growth at 10 µM (OVCAR-4) was 31%, the growth at 10 µM (HT-29) was 10% and the GI50 (SN12C [3]) was 7.41 µM. It also gave a GI50 (CCRF-CEM [4]) of 3.8 µM, a GI50 (HOP-62) of 3.63 µM and a CC50 (HOP-62; read-out: pLC50 (the source's name) (converted)) of 72.4 µM. It also gave a TGI (HOP-62; read-out: pTGI (converted)) of 15.5 µM, a growth at 10 µM (SN12C [5]) of 43% and a growth at 10 µM (786-0 [6]) of 41%. For the same molecule, the GI50 (TK-10 [7]) was 10.5 µM, the GI50 (SK-MEL-5) was 15.5 µM and the GI50 (HL-60(TB)) was 5.89 µM. It also gave a GI50 (SR) of 2.63 µM, a TGI (SR; read-out: pTGI (converted)) of 21.4 µM and a growth at 10 µM (NCI-H522) of -65%. It also gave a GI50 (RXF 393) of 2.4 µM, an LC50 (RXF 393) of 38 µM and a TGI (RXF 393; read-out: pTGI (converted)) of 8.91 µM. The growth at 10 µM (SW-620) was -4%, the growth at 10 µM (CAKI-1 [8]) was -30% and the growth at 10 µM (SNB-75) was 12%. The growth at 10 µM (LOX IMVI) was -44%, the growth at 10 µM (NCI-H23) was 20% and the growth at 10 µM (CCRF-CEM [9]) was 23%. The GI50 (SF-268) was 10.5 µM, the TGI (SF-268; read-out: pTGI (converted)) was 38 µM and the growth at 10 µM (MCF7 [10]) was 77%. It also gave a growth at 10 µM [11] of 75%, a GI50 (MCF7 [12]) of 64.6 µM and a growth at 10 µM [13] of 62%. The growth at 10 µM (COLO 205) was 52%, the growth at 10 µM (SK-OV-3) was 81% and the GI50 (CAKI-1 [14]) was 2.34 µM. The LC50 (CAKI-1 [14]) was 46.8 µM, the TGI (CAKI-1 [14]; read-out: pTGI (converted)) was 5.75 µM and the growth at 10 µM (SF-295 [15]) was 92%. It also gave a GI50 (786-0 [16]) of 7.08 µM, a TGI (786-0 [16]; read-out: pTGI (converted)) of 56.2 µM and a growth at 10 µM (TK-10 [17]) of 51%. The growth at 10 µM (UO-31) was -79%.
